{"source": "paper PMC8941156", "about": "(Heliyon, 2022)", "key": {"[1]": {"test": "Stability of rubraxanthone in mice plasma", "type": "in vitro ADME", "conditions": "for freeze–thaw stability, % diff: mice plasma, three freeze–thaw rounds", "summary_of_the_method": "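Blank mouse plasma was spiked at medium and high QC levels, extracted by acetonitrile precipitation with α-mangostin internal standard, and quantified by UHPLC-DAD at 243 nm. For freeze–thaw, four replicate samples per level went through three cycles. Post-preparative and plasma stability came from eight replicates per level. Results are given as % difference.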"}, "[2]": {"test": "Single dose oral pharmacokinetic study of rubraxanthone in mice", "type": "in vivo", "conditions": "mouse, plasma, 700 mg/kg", "summary_of_the_method": "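Mice (7–8 weeks, 20 ± 5 g) were given a fresh suspension in virgin coconut oil orally. Under isoflurane, mandibular-vein blood was taken from six mice per time point over 0–24 h into lithium heparin, and plasma was stored at −80 °C. Plasma was extracted by acetonitrile precipitation with α-mangostin internal standard and read by UHPLC-DAD (0.128–5 µg/mL calibration). Non-compartmental analysis used trapezoidal AUC and Ke from log-linear regression of the last four points (3–5.5 h), reported as mean ± SD.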"}}, "data": [{"molecule": "COc1c(O)cc2oc3cc(O)cc(O)c3c(=O)c2c1C/C=C(\\C)CCC=C(C)C", "note": "[rubraxanthone, 1,3,6,trihydroxy-8-geranyl-7-methoxy xanthone]", "values": [{"measurement": "freeze–thaw stability, % diff", "setting": "[1]; HC sample (3.750 μg/mL)", "result": 5.9, "unit": "%"}, {"measurement": "freeze–thaw stability, % diff", "setting": "[1]; MC sample (2.067 μg/mL)", "result": 0.49, "unit": "%"}, {"measurement": "post-preparative and plasma stability", "setting": "[1]; plasma kept at ambient temperature for 24 h before or after extraction vs plasma kept at -20 °C, MC and HC samples", "result": "stable"}, {"measurement": "CL/F", "setting": "[2]", "result": 18.7, "unit": "mL/min/kg"}, {"measurement": "Tmax", "setting": "[2]", "result": "1.5 ± 0.99", "unit": "h"}, {"measurement": "half-life", "setting": "[2]", "result": "6.72 ± 1.29", "unit": "h"}, {"measurement": "k el", "setting": "[2]", "result": "2.78e-05", "unit": "s⁻¹"}]}]}
